Data set [1] can be described thus: folding enthalpy; higher = less favourable; fluorescence melt of hairpins on a sequencing array, two-state fit. As to conditions: sodium 0.088 M. The procedure, abridged:
(§1)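 Bootstrapped two-state fits yielded melting temperature and folding enthalpy for library hairpins. Cy3 fluorescence, with annealed Cy3 and quencher oligos, was imaged on a sequenced MiSeq flow cell in 50 mM Na-HEPES pH 8.0, 25 mM NaCl in 2.5 °C steps up to 60 °C, and normalised to pre-quench Cy3 and to control constructs. Four replicates were combined by inverse variance, and fitted temperatures were raised by 9.35 °C to match UV melts.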

Data set [2] is described as follows: melting temperature; fluorescence melt of hairpins on a sequencing array, two-state fit, raised by 9.35 °C to match UV melts. As to conditions: sodium 0.088 M. The procedure, abridged:
as §1

From the array DNA melting data of Ke et al. (doi:10.1101/2024.01.08.574731) come the findings set out here.

As for GCGGCGCCCGC ((((...)))), the folding enthalpy in data set [1] is -15.9 kcal/mol. Further, the Tm in data set [2] was 60.9 °C.
In the case of GCGGCTGACCGC ((((....)))), the folding enthalpy in data set [1] is -24.3 kcal/mol. Further, the Tm in data set [2] is 58.1 °C.
Taken in the same sequence, the figures for GCGGCTGCGAAAGCACGC (((..(((....)))))) were -16.6 kcal/mol and 57.9 °C.
Taken in the same sequence, the figures for GCGGCTTCCCGC ((((....)))) were -26.3 kcal/mol and 58.2 °C.
Turning to GCGGCTTCGAAAGAACGC (((..(((....)))))), the folding enthalpy in data set [1] was -21.4 kcal/mol. In data set [2], the Tm stood at 44.6 °C.
Taken in the same sequence, the figures for GCGGGAAACCGC ((((....)))) were -22.9 kcal/mol and 67.3 °C.
Regarding GCGGGAAGCCGC ((((....)))), in data set [1], the folding enthalpy was -18.4 kcal/mol. The Tm in data set [2] was determined as 61.6 °C.
The matching figures for GCGGGAATCCGC ((((....)))): -27.9 kcal/mol and 68.3 °C.
With GCGGGACCCGC ((((...)))), the folding enthalpy in data set [1] is -24.5 kcal/mol. For the same sequence, the Tm in data set [2] was found to be 55.9 °C.
As for GCGGGACGAAAGTCCGC (((.(((....)))))), the folding enthalpy in data set [1] was -23.1 kcal/mol. The Tm in data set [2] amounted to 69.2 °C.
As for GCGGGAGCCGC ((((...)))), the folding enthalpy in data set [1] is -9.67 kcal/mol. The Tm in data set [2] is 54.9 °C.
Taken in the same sequence, the figures for GCGGGAGGAAACTTCCGC ((((.((....)).)))) were -40.1 kcal/mol and 58.6 °C.
Taken in the same sequence, the figures for GCGGGCACGAAAGTGCGC (((..(((....)))))) were -10.2 kcal/mol and 52.5 °C.
Taken in the same sequence, the figures for GCGGGCCCCGC ((((...)))) were -22.2 kcal/mol and 62.2 °C.
In the case of GCGGGCGAAAGCCAACGC ((((((....)))..))), the folding enthalpy in data set [1] is -22.4 kcal/mol. In addition, the Tm in data set [2] was 65.3 °C.
For GCGGGCGAAAGCCACCGC ((((((....)))..))), the folding enthalpy in data set [1] is -17.4 kcal/mol. Also, the Tm in data set [2] came to 59.2 °C.
Taken in the same sequence, the figures for GCGGGCGAAAGCCCACGC ((((((....)))..))) were -14 kcal/mol and 65.5 °C.
Taken in the same sequence, the figures for GCGGGCGAAAGCCCTCGC ((((((....)))..))) were -13.1 kcal/mol and 50 °C.
For the sequence GCGGGCGAAAGCCTACGC ((((((....)))..))), the folding enthalpy in data set [1] is -18.8 kcal/mol. In addition, in data set [2], the Tm was determined as 61.5 °C.
With GCGGGCGCCGC ((((...)))), the folding enthalpy in data set [1] is -9.79 kcal/mol. The Tm in data set [2] stood at 60.6 °C.
The matching figures for GCGGGCTCCCGC ((((....)))): -23.8 kcal/mol and 66 °C.
In the case of GCGGGCTGCCGC ((((....)))), in data set [1], the folding enthalpy is -19.5 kcal/mol. The Tm in data set [2] was determined as 60.9 °C.
As to GCGGGGCGAAAGCCGTGC ((..(((....)))..)), the folding enthalpy in data set [1] is -27.3 kcal/mol. In data set [2], the Tm amounted to 62.5 °C.
Turning to GCGGGGCGAAAGCCTGGC ((..(((....)))..)), the folding enthalpy in data set [1] was -19.2 kcal/mol. Besides, in data set [2], the Tm amounted to 57.8 °C.
Taken in the same sequence, the figures for GCGGGGCGAAAGCGCGGC ((.(.((....)).).)) were -27.6 kcal/mol and 62.5 °C.
Take GCGGGGCGAAAGCTACGC (((..((....))..))): in data set [1], the folding enthalpy was -27.3 kcal/mol. Moreover, in data set [2], the Tm was determined as 68.6 °C.
The matching figures for GCGGGGCGAAAGCTCTGC ((.(.((....)).).)): -21.9 kcal/mol and 61.9 °C.
Taken in the same sequence, the figures for GCGGGGGCCCGC ((((....)))) were -38.8 kcal/mol and 56 °C.
The matching figures for GCGGGGGGAAACCTCCGC ((((.((....)).)))): -40.9 kcal/mol and 66.7 °C.
Turning to GCGGGGTCCGC ((((...)))), in data set [1], the folding enthalpy is -28.7 kcal/mol. In addition, in data set [2], the Tm is 55.5 °C.
Taken in the same sequence, the figures for GCGGGTCCCGC ((((...)))) were -28.1 kcal/mol and 56.4 °C.
The matching figures for GCGGGTGCCGC ((((...)))): -23.3 kcal/mol and 55.9 °C.
